According to ChEMBL document CHEMBL3272242, “Sulfamylurea hypoglycemic agents. 6. High-potency derivatives” (J Med Chem, 1976):

test system: Rattus norvegicus; test: Hypoglycemic activity in 18 to 24 hrs-fasted rat assessed as reduction in blood glucose at 5 mg/kg, ip measured after 1 hr relative to saline-treated control; format: functional; parameters: scale not given: the % may be the effect or the level left; conditions: route intraperitoneal
Outline: (§1)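 Unanesthetized male Charles River rats (200–250 g), fasted 18–24 h, in groups of five or six. Single ip dose. Tail-vein blood drawn before dosing and 1 h after. Glucose measured by ferricyanide reduction micromethod on an autoanalyzer. Value is the percent fall in blood glucose at 1 h versus a saline-treated control group. Significance levels are p < 0.05, 0.01 and 0.001.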

Compound | Activity [%]
COc1ccc(Cl)cc1C(=O)NCC1CCN(S(=O)(=O)NC(=O)NC2CCCCC2)CC1.O | 20
CCCCCCNC(=O)NS(=O)(=O)N1CCC(CNC(=O)c2cc(Cl)ccc2OC)CC1 | 17
COc1ccc(NC(=O)NS(=O)(=O)N2CCC(CCNC(=O)c3cc(Cl)ccc3OC)CC2)cc1.O | 27
COc1ccc(Cl)cc1C(=O)NCCC1CCN(S(=O)(=O)NC(=O)NC23CC4CC(CC(C4)C2)C3)CC1 | 29
COc1ccc(Cl)cc1C(=O)NCCC1CCN(S(=O)(=O)NC(=O)NN2CCCCCC2)CC1 | 36
O=C(NC1CCCCC1)NS(=O)(=O)N1CCC(CCNC(=O)C(F)(F)F)CC1 | 13
CCCNC(=O)NS(=O)(=O)N1CCC(CCNC(=O)c2cc(C(F)(F)F)nn2C)CC1 | 11
O=C(NC1CCCCC1)NS(=O)(=O)N1CCC(CCNC(=O)c2csnn2)CC1 | 19
Cc1ncccc1C(=O)NCCC1CCN(S(=O)(=O)NC(=O)NC2CCCCC2)CC1 | 16
O=C(NC1CCCCC1)NS(=O)(=O)N1CCC(CCNC(=O)C2Oc3ccccc3O2)CC1 | 8
O=C(NC1CCCCC1)NS(=O)(=O)N1CCC(CCNC(=O)c2ccc3ccccc3n2)CC1 | 11
O.O=C(NC1CCCCC1)NS(=O)(=O)N1CCC(CCNC(=O)c2ccnc3ccccc23)CC1 | 16
COc1ccc2nccc(C(=O)NCCC3CCN(S(=O)(=O)NC(=O)NC4CCCCC4)CC3)c2c1.O | 15
O=C(NC1CCCCC1)NS(=O)(=O)N1CCC(CCNC(=O)c2cccc3c2OCCO3)CC1 | 34
O=C(NC[C@@H]1C[C@@H]2C=C[C@@H]1C2)NS(=O)(=O)N1CCC(CCNC(=O)c2cccc3c2OCCO3)CC1 | 11
COc1ncccc1C(=O)NCCC1CCN(S(=O)(=O)NC(=O)NCC2CCCO2)CC1 (centres undefined) | 16
COc1ncccc1C(=O)NCCC1CCN(S(=O)(=O)NC(=O)NCC2CCCCO2)CC1 (centres undefined) | 12
CCOCCNC(=O)NS(=O)(=O)N1CCC(CCNC(=O)c2cccnc2OC)CC1 | 7
Cn1cc(C(=O)NCCC2CCN(S(=O)(=O)NC(=O)NC34CC5CC(CC(C5)C3)C4)CC2)c(=O)n(C)c1=O.O | 27
COc1ccc(Cl)cc1C(=O)NCC1CCN(S(=O)(=O)NC(=O)NC[C@@H]2C[C@@H]3C=C[C@@H]2C3)CC1 (relative stereo) | 15

Compound | Activity [%]
COc1ccc(Cl)cc1C(=O)NCCC1CCN(S(=O)(=O)NC(=O)NC[C@@H]2C[C@@H]3CC[C@@H]2O3)CC1 (relative stereo) | 30
COc1ccc(Cl)cc1C(=O)NCCC1CCN(S(=O)(=O)NC(=O)NC[C@H]2C[C@@H]3CC[C@@H]2O3)CC1.O (relative stereo) | 27
CC(=O)NCCC1CCN(S(=O)(=O)NC(=O)NC[C@@H]2C[C@@H]3C=C[C@@H]2C3)CC1 (relative stereo) | 18
O=C(NC[C@@H]1C[C@@H]2C=C[C@@H]1C2)NS(=O)(=O)N1CCC(CCNC(=O)C(F)(F)F)CC1 (relative stereo) | 22
Cc1ncsc1C(=O)NCCC1CCN(S(=O)(=O)NC(=O)NC[C@@H]2C[C@@H]3C=C[C@@H]2C3)CC1 (relative stereo) | 11
Cc1cccc(C(=O)NCCC2CCN(S(=O)(=O)NC(=O)NC[C@@H]3C[C@@H]4C=C[C@@H]3C4)CC2)n1 (relative stereo) | 20
Cc1ncccc1C(=O)NCCC1CCN(S(=O)(=O)NC(=O)NC[C@@H]2C[C@@H]3C=C[C@@H]2C3)CC1.O (relative stereo) | 16
COc1ccc(C(=O)NCCC2CCN(S(=O)(=O)NC(=O)NC[C@@H]3C[C@@H]4C=C[C@@H]3C4)CC2)cn1 (relative stereo) | 11
COc1ccncc1C(=O)NCCC1CCN(S(=O)(=O)NC(=O)NC[C@@H]2C[C@@H]3C=C[C@@H]2C3)CC1 (relative stereo) | 14
O=C(NC[C@@H]1C[C@@H]2CC[C@@H]1O2)NS(=O)(=O)N1CCC(CCNC(=O)C2Oc3ccccc3O2)CC1 (relative stereo) | 15
O=C(NC[C@@H]1C[C@@H]2C=C[C@@H]1C2)NS(=O)(=O)N1CCC(CCNC(=O)c2ccc3ccccc3n2)CC1 (relative stereo) | 21
COc1ccc2nccc(C(=O)NCCC3CCN(S(=O)(=O)NC(=O)NC[C@@H]4C[C@@H]5C=C[C@@H]4C5)CC3)c2c1 (relative stereo) | 10
COc1ncccc1C(=O)NCCC1CCN(S(=O)(=O)NC(=O)NC[C@H]2C[C@@H]3C=C[C@@H]2C3)CC1 (relative stereo) | 20
COc1ncccc1C(=O)NCCC1CCN(S(=O)(=O)NC(=O)NC[C@@H]2C[C@@H]3CC[C@@H]2O3)CC1 (relative stereo) | 34
COc1ncccc1C(=O)NCCC1CCN(S(=O)(=O)NC(=O)NC[C@H]2C[C@@H]3CC[C@@H]2O3)CC1 (relative stereo) | 14
COc1ncccc1C(=O)NCCC1CCN(S(=O)(=O)NC(=O)NC[C@@H]2C[C@@H]3CC[C@@H]2C3)CC1 (relative stereo) | 35
Cn1cc(C(=O)NCCC2CCN(S(=O)(=O)NC(=O)NC[C@@H]3C[C@@H]4CC[C@@H]3C4)CC2)c(=O)n(C)c1=O.O (relative stereo) | 22
CCCn1cc(C(=O)NCCC2CCN(S(=O)(=O)NC(=O)NC[C@@H]3C[C@@H]4C=C[C@@H]3C4)CC2)c(=O)n(CC)c1=O.O (relative stereo) | 19
CCCCn1cc(C(=O)NCCC2CCN(S(=O)(=O)NC(=O)NC[C@@H]3C[C@@H]4C=C[C@@H]3C4)CC2)c(=O)n(CCCC)c1=O (relative stereo) | 12

test system: Rattus norvegicus; test: Hypoglycemic activity in 18 to 24 hrs-fasted rat assessed as reduction in blood glucose at 15 mg/kg, ip measured after 1 hr relative to saline-treated control; format: functional; parameters: scale not given: the % may be the effect or the level left; conditions: route intraperitoneal; outline: as §1

Compound | Activity [%]
Cn1cc(C(=O)NCCC2CCN(S(=O)(=O)NC(=O)NC3CCCCC3)CC2)c(=O)n(C)c1=O | 15
CSc1ccc(C(F)(F)F)cc1C(=O)NCCC1CCN(S(=O)(=O)NC(=O)NC2CCCCC2)CC1 | 24
O=C(NC1CCCCC1)NS(=O)(=O)N1CCC(CCNC(=O)c2nsc3ccccc23)CC1 | 17
O=C(NC1CCCCC1)NS(=O)(=O)N1CCC(CCNC(=O)c2ccc3c(c2)OCO3)CC1 | 17
O=C(NC1CCCCC1)NS(=O)(=O)N1CCC(CCNC(=O)c2cccc3c2OCCO3)CC1 | 42
CCCNC(=O)NS(=O)(=O)N1CCC(CCNC(=O)c2cccc3c2OCCO3)CC1 | 25
O=C(NC[C@@H]1C[C@@H]2C=C[C@@H]1C2)NS(=O)(=O)N1CCC(CCNC(=O)c2cccc3c2OCCO3)CC1 | 40
CC(=O)NCCC1CCN(S(=O)(=O)NC(=O)NC[C@@H]2C[C@@H]3C=C[C@@H]2C3)CC1 (relative stereo) | 25
O=C(NC[C@@H]1C[C@@H]2C=C[C@@H]1C2)NS(=O)(=O)N1CCC(CCNC(=O)c2cnsc2)CC1 (relative stereo) | 14
Cc1ncsc1C(=O)NCCC1CCN(S(=O)(=O)NC(=O)NC[C@@H]2C[C@@H]3C=C[C@@H]2C3)CC1 (relative stereo) | 25
O=C(NC[C@@H]1C[C@@H]2C=C[C@@H]1C2)NS(=O)(=O)N1CCC(CCNC(=O)c2cscn2)CC1 (relative stereo) | 37
COc1ccc(C(=O)NCCC2CCN(S(=O)(=O)NC(=O)NC[C@@H]3C[C@@H]4C=C[C@@H]3C4)CC2)cn1 (relative stereo) | 32
O=C(NC[C@@H]1C[C@@H]2C=C[C@@H]1C2)NS(=O)(=O)N1CCC(CCNC(=O)c2cnccc2Cl)CC1 (relative stereo) | 12
O=C(NC[C@@H]1C[C@@H]2CC[C@@H]1O2)NS(=O)(=O)N1CCC(CCNC(=O)C2Oc3ccccc3O2)CC1 (relative stereo) | 38
CC#N.O=C(NC[C@@H]1C[C@@H]2CC[C@@H]1O2)NS(=O)(=O)N1CCC(CCNC(=O)c2nc3ccccc3s2)CC1 (relative stereo) | 30
